Screens: PubChem BioAssay, several laboratories
T cell modulator = T cell immune modulators affecting CD8 T cell-vesicle binding. 2C CD8+ T cell-vesicle binding, flow cytometry; active compounds read low. response (vesicle binding), % at 7 µM. 0.068% of 330,000 active;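 active = response, share of CD8 T cells binding vesicles, and their 90th percentile fluorescence all below set limits, cut at about 80% in these data, passing the limit was not always enough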;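 note: values below 100% mean blocked vesicle binding to the CD8+ T cells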
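Test system: purified 2C TCR transgenic mouse naive CD8+ T cells. Probe or stimulus: QL9-peptide-loaded Drosophila micro-vesicles bearing Ld, ICAM-1 and B7-1. Incubation: binding step 1.5 h, 37 °C, antibody labelling 20 min, ice. Measured by: flow cytometry of vesicle-bound cells.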
MEKK3 PB1 HTS = MEKK3-MEK5 PB1 interaction, increase or decrease; binding response (% of control), % at 10 µM; bead-based flow cytometry, Alexa488-MEK5 binding to MEKK3; actives lie on both sides; 0 = blocked by unlabeled MEK5, 100 = vehicle; 1.4% of 290,000 active; AID 1529;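 active = binding response more than 3 SD above or below the average of its plate-row segment, actives on both sides; inconclusive = wells at one plate position flagged as instrument error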;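 note: Alexa488 bead fluorescence after subtracting the streptavidin-only scavenger bead signal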
MEKK2 WT-MEK5 = raises or lowers MEK5 binding to wildtype human MEKK2 PB1 domain. binding response (% of control), % at 10 µM. Q9Y2U5. AID 1531. bead flow cytometry, Alexa488-MEK5 binding to MEKK2 WT; actives lie on both sides. 1.1% of 290,000 active; in the data active = binding response below about 67% or above about 130%; inconclusive = no clear call, values can overlap the other calls; inactive = in between
MEKK2mut PB1 HTS = signal of MEK5 binding to mutant human MEKK2 PB1 domain; 0.35% of 290,000 active; bead flow cytometry, Alexa488-MEK5 binding to MEKK2 mutant; percent response, % at 10 µM; in the data active = percent response above about 24%, passing the limit was not always enough
Rce1 inhib = yeast Ras-converting enzyme inhibition. Q03530. yeast membranes, quenched prenylated peptide cleavage fluorescence. calls only. 0.27% of 290,000 active. AID 2563;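 active = fall in fluorescence gain of 50% or more versus controls, with final raw signal at or below 3038400; inconclusive = same 50% fall but final raw signal above 3038400; inactive = fall in fluorescence gain under 50%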;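 note: plate controls were neutral control wells for no effect and wells lacking membranes for full effect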
UCH37 DUB inh = blocks the human deubiquitinase UCH37 | Q9Y5K5 | purified proteasome/UCH37, Ub-AMC cleavage fluorescence | inhibition, % (no concentration beside the values) | 0.33% of 330,000 active | AID 588478;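 active = mean inhibition over replicate wells above about 20%, limit read from the data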;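 note: 0% = compound-free wells with enzyme and 100% = wells lacking proteasome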
Target sequence (Q9Y5K5 whole entry, looked up): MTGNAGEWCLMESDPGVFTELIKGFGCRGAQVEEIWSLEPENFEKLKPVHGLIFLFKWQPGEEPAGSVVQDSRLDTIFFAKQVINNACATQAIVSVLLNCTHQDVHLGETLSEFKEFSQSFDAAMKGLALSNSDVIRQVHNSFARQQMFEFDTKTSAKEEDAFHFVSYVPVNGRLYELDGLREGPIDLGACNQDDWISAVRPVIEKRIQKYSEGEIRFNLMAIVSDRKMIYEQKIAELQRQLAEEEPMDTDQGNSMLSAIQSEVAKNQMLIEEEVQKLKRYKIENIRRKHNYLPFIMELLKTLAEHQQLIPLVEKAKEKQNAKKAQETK
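Material: human UCH37 enzyme supplied as purified proteasome complex. Measure: % inhibition of Ub-AMC cleavage fluorescence. Medium: pH 7.4 Tris-HCl (50 mM) with ovalbumin, ATP-MgCl2, DTT. Times: 30 min preincubation with enzyme, 25 min cleavage at room temperature. Detection: AMC fluorescence intensity at 355/460 nm.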
The depositor's hits bear a star; i = inactive; u = inconclusive; x = no result given; + = active, no number; [ ] = another dose, or the depositor's remark. The list is not random: actives were taken first. Their share in the collection is about 2.5%.

SMILES	T cell modulator	MEKK3 PB1 HTS	MEKK2 WT-MEK5	MEKK2mut PB1 HTS	Rce1 inhib	UCH37 DUB inh
COc1ccc(-c2cc(C(=O)NN=C(C)c3ccco3)c3ccccc3n2)c(OC)c1	x	x	x	x	x	-35
CNC(=S)NN=Cc1ccc(-c2ccc(C(=O)O)cc2)o1	x	x	x	x	x	-50
O=C(NN=CC1CC=CCC1)c1ccccc1O (stereo not drawn)	x	x	x	x	x	-1
COC(=O)CCC(=O)OC1(C)C(=O)C2=CN(c3ccc(OC)cc3)C(c3ccc(OC)cc3)=CC2=C(Br)C1=O (stereo not drawn)	430	87	-6.0*	-1	i	1
O=C(Nc1ccccn1)c1cccc(S(=O)(=O)N2CCCC2)c1	387	82*[inhibitor]	97	-4	i	1
CC(C)(C)C(=O)OCCn1c(=O)c2cc3c(=O)n(CCOC(=O)C(C)(C)C)c(=O)c3cc2c1=O	382	2.0*[inhibitor]	2.0*[inhibitor]	-16	i	3
Cc1ccc(S(=O)(=O)Oc2ccc(C3C4=C(CCCC4=O)N(CCC(=O)O)C4=C3C(=O)CCC4)cc2Cl)cc1	174	94	97	-2	+	i
CON=Cc1ccc(Sc2ccccc2)c([N+](=O)[O-])c1	x	x	x	x	x	3
CN(C)S(=O)(=O)c1ccc(NC(=O)c2ccc([N+](=O)[O-])cc2)cc1	0.0*	92	102	2	i	4
Cc1ccccc1NC1=C/C(=N\S(=O)(=O)c2ccc(C(=O)O)cc2)c2ccccc2C1=O	93	101	92	-8	i	94*
CCC(C)Oc1ccc(/C=C/c2[nH]c(=O)[nH]c(=O)c2[N+](=O)[O-])cc1OC (stereo not drawn)	383	102	96	1	i	13
O=C(NC1CC1)C1=C[C@H](C2CC2)C[C@H](OCCCCO)O1	447	101	95	-6	i	4
Cc1[nH]nc2c1C(c1cnn(C)c1)C(C#N)=C(N)O2 (stereo not drawn)	59*	102	101	1	i	5
CC(=O)Nc1ccc(OCC(=O)N2CCC(Cc3ccccc3)CC2)cc1	970	101	99	8	i	2
CC(CC(=O)NCc1ccco1)=NNC(=O)Cc1ccc(Cl)cc1	x	x	x	x	x	32*
Cn1c(=O)[nH]c(=O)c2c1nc(N1CCCCCC1)n2Cc1cccc2ccccc12	177	107	99	4	i	32*
Cc1cccc(N2CN=c3sc(=Cc4ccncc4)c(=O)n3C2)c1	x	x	x	x	x	6
Cc1ccc(OCC(=O)NN=Cc2ccc(O)c([N+](=O)[O-])c2)c([N+](=O)[O-])c1	x	x	x	x	x	4
O=C(NN=Cc1ccc([N+](=O)[O-])s1)c1cncc(Br)c1	x	x	x	x	x	9
O=C(NNC(=O)c1ccc(O)c(Cl)c1)c1cccc(S(=O)(=O)N2CCOCC2)c1	627	x	x	x	+	4
O=C(NCc1ccco1)C1CC(c2ccc(C(F)(F)F)cc2)=NO1 (stereo not drawn)	177	91	94	-5	i	27*
Cc1ccc(C(C)C)c(OCCCNCc2cccnc2)c1	113	100	109	3	i	6
CC(=O)Oc1oc(-c2ccccc2)nc1C=Nc1ccc(N(C)C)cc1	279	90	89	-11	x	5
COc1cccc(C=NNC(=O)CC2C(=O)NN=C2C)c1OC (stereo not drawn)	x	x	x	x	x	-9
O=C(Nc1ccccc1C(=O)O)c1ccc(NC(=O)C2CC2)cc1	164	96	1.0*[inhibitor]	-1	i	3
CCc1ccc2nc3sc(C(=O)N4CCc5ccccc54)c(N)c3cc2c1	197	103	87	59*	i	x
O=C(NCC1CC1)c1cc(-c2ccccc2)nn1CC1CC(c2cccc([N+](=O)[O-])c2)=NO1 (stereo not drawn)	x	92	84	-10	+	6
CCOC(=O)c1c(C)[nH]c(N=Nc2cc(C(=O)O)cc(C(=O)O)c2)c1C	204	84	86	-3	i	24*
CCOc1ccc(NC(=O)C(=O)NN=Cc2cccnc2)cc1	x	x	x	x	x	3
COc1cc(C=NNC(=O)NC2CCCCC2)ccc1O	x	x	x	x	x	3
